# According to ChEMBL document CHEMBL4715819, “Bicyclic Helical Peptides as Dual Inhibitors Selective for Bcl2A1 and Mcl-1 Proteins” (J Med Chem, 2018):
# Activity calls are given as the source filed them. The calls are words filed in the database; no cut-off is given here. Positions of bridges follow the written chain, without caps; N, C: chain ends. Non-standard residues stand in square brackets, D forms with d. Residues, ends and D or L forms follow the SMILES beside them. ξ: configuration not given here. *: point of attachment. S5 = C=CCCC[C@](C)(N)C(=O)O; Acryloyl = C=CC(=O)*; ξDap = NCC(N)C(=O)O
# Legend:
# [1] = target: T1, Bcl-2-related protein A1 (Homo sapiens) (UniProt Q16548); experiment: Covalent binding affinity to Bcl2A1 in human U937 cells at 0.1 to 50 uM incubated for 24 hrs by Western blot analysis; conditions: U-937, dose 0.1-50 µM
# T1 sequence (whole entry): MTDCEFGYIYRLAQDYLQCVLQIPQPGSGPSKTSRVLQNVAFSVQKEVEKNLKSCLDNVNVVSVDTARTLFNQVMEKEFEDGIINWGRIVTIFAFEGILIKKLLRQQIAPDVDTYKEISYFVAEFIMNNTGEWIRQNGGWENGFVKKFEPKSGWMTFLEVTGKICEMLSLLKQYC
# [2] = target: Induced myeloid leukemia cell differentiation protein Mcl-1 (Homo sapiens, UniProt Q07820); experiment: Binding affinity to human Mcl1 incubated for 2 hrs by FBid based competitive FP assay
# Chain of Induced myeloid leukemia cell differentiation protein Mcl-1 (Q07820 whole entry): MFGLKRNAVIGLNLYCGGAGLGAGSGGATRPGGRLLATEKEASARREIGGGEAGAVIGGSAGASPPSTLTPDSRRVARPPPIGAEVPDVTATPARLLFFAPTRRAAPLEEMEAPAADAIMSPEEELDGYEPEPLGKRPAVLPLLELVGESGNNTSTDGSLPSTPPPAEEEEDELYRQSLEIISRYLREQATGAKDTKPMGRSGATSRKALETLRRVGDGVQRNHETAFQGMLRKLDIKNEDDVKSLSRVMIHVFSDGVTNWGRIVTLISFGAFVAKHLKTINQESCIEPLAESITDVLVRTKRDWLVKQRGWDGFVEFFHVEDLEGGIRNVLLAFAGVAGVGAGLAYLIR
# Bcl-2-related protein A1 [3] = target: T2, Bcl-2-related protein A1 (Homo sapiens, UniProt Q16548); experiment: Binding affinity to human Bcl2A1 incubated for 2 hrs by FBid based competitive FP assay
# T2 sequence (Q16548 whole entry): T1 sequence (whole entry)
# [4] = target: T1, Bcl-2-related protein A1 (Homo sapiens); experiment: Covalent binding affinity to human Bcl2A1 assessed as Kinact/Ki ratio by FBid based FP assay
# Bcl-2-related protein A1 [5] = target: T2, Bcl-2-related protein A1; experiment: Covalent binding affinity to human Bcl2A1 by FBid based FP assay
# [6] = target: T1, Bcl-2-related protein A1 (Homo sapiens); experiment: Covalent binding affinity to human Bcl2A1 assessed as inactivation constant by FBid based FP assay
# SK-MEL-28 = experiment: Cytotoxicity in human SK-MEL-28 cells assessed as reduction in cell viability incubated for 48 hrs by MTT assay; format: functional, cell-based; conditions: SK-MEL-28, 48 h
# In short: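 SK-MEL-28 cells grown in DMEM with 10% FBS and penicillin/streptomycin. Peptide applied over a concentration series for 48 h. Viability read by MTT, and IC50 taken from the dose–response.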
# [7] = target: Bcl-2-like protein 1 (Homo sapiens) (UniProt Q07817); experiment: Binding affinity to human Bcl-xL incubated for 2 hrs by FBid based competitive FP assay
# Chain of Bcl-2-like protein 1 (Homo sapiens) (Q07817 whole entry): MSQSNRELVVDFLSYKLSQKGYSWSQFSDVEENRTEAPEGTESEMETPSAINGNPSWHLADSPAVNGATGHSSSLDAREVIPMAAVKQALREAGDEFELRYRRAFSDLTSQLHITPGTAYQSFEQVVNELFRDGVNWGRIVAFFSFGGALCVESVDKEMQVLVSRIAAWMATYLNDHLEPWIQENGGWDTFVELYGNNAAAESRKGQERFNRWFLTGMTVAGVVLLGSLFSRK
# [8] = target: Apoptosis regulator Bcl-2 (Homo sapiens) (UniProt P10415); experiment: Binding affinity to human Bcl2 incubated for 2 hrs by FBid based competitive FP assay
# Chain of Apoptosis regulator Bcl-2 (Homo sapiens) (P10415 whole entry): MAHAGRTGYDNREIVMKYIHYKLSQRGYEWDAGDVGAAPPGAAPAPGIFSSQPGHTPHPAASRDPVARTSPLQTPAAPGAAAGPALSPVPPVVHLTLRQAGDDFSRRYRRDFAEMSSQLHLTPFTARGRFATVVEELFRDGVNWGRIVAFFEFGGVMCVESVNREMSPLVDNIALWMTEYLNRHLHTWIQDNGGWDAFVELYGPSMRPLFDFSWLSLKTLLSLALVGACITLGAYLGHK
# [9] = target: T3, Bcl-2-like protein 2 (Homo sapiens) (UniProt Q92843); experiment: Binding affinity to human Bcl-w incubated for 2 hrs by FBid based competitive FP assay
# T3 sequence (whole entry): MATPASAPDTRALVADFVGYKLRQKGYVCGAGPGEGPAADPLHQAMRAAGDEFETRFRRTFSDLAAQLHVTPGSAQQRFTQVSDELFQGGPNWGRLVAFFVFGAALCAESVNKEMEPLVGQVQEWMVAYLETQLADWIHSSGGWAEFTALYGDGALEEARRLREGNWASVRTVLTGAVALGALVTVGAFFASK
Structure (SMILES),Activity [1],IC50 [2] [nM],IC50 (Bcl-2-related protein A1 [3]) [nM],Ratio [4] [mM⁻¹ s⁻¹],Ki (Bcl-2-related protein A1 [5]) [nM],Kinact [6] [s⁻¹],Activity [7],Activity [8],Activity [9],IC50 (SK-MEL-28) [nM]
CC[C@H](C)[C@H](NC(C)=O)C(=O)N[C@@H](Cc1c[nH]c2ccccc12)C(=O)N[C@H](C(=O)N[C@@H](C)C(=O)N[C@@H](CCC(N)=O)C(=O)N[C@@H](CCC(=O)O)C(=O)N[C@@H](CC(C)C)C(=O)N[C@@H](CCCNC(=N)N)C(=O)N[C@@]1(C)CCC/C=C/CCC[C@@](C)(C(=O)N[C@@H](Cc2ccccc2)C(=O)N[C@@H](CC(N)=O)C(=O)N[C@@H](C)C(=O)N[C@@H](Cc2ccc(O)cc2)C(=O)N[C@@H](Cc2ccc(O)cc2)C(=O)N[C@@H](C)C(=O)N[C@@H](CCCNC(=N)N)C(=O)N[C@@H](CCCNC(=N)N)C(N)=O)NC(=O)[C@H](CC(=O)O)NC(=O)CNC(=O)[C@H]([C@@H](C)CC)NC1=O)[C@@H](C)CC,–,–,–,–,–,–,–,–,–,15700
"C=CC(=O)NCC1NC(=O)[C@@H](NC(C)=O)CCCCNC(=O)C[C@@H](C(=O)N[C@@H](CCC(=O)O)C(=O)N[C@@H](CC(C)C)C(=O)N[C@@H](CCCNC(=N)N)C(=O)N[C@H]2CCCCNC(=O)C[C@@H](C(=O)N[C@@H](Cc3ccccc3)C(N)=O)NC(=O)[C@H](CC(=O)O)NC(=O)CNC(=O)[C@H]([C@@H](C)CC)NC2=O)NC(=O)[C@H](C)NC(=O)[C@H]([C@@H](C)CC)NC1=O (some centres undefined) (Ac-K[ξDap](Acryloyl)IADELRKIGDDF-NH2; lactam 1-5, 9-13)",Active,48,6.5,118,30.5,0.00349,inactive,inactive,inactive,–

# More lines, main results first:
Activity [1],IC50 [2] [nM],IC50 (Bcl-2-related protein A1 [3]) [nM],Ratio [4] [mM⁻¹ s⁻¹],Ki (Bcl-2-related protein A1 [5]) [nM],Kinact [6] [s⁻¹],Activity [7],Activity [8],Activity [9],Structure (SMILES),IC50 (SK-MEL-28) [nM]
Active,34.5,13.5,30,81.6,0.00239,–,–,–,C=CC(=O)NCC(NC(=O)[C@@H](NC(C)=O)[C@@H](C)CC)C(=O)N[C@H](C(=O)N[C@@H](C)C(=O)N[C@@H](CCC(N)=O)C(=O)N[C@@H](CCC(=O)O)C(=O)N[C@@H](CC(C)C)C(=O)N[C@@H](CCCNC(=N)N)C(=O)N[C@@]1(C)CCC/C=C/CCC[C@@](C)(C(=O)N[C@@H](Cc2ccccc2)C(=O)N[C@@H](CC(N)=O)C(=O)N[C@@H](C)C(=O)N[C@@H](Cc2ccc(O)cc2)C(=O)N[C@@H](Cc2ccc(O)cc2)C(=O)N[C@@H](C)C(=O)N[C@@H](CCCNC(=N)N)C(=O)N[C@@H](CCCNC(=N)N)C(N)=O)NC(=O)[C@H](CC(=O)O)NC(=O)CNC(=O)[C@H]([C@@H](C)CC)NC1=O)[C@@H](C)CC (some centres undefined),–
Active,162,54.6,9,175,0.00159,inactive,inactive,inactive,C=CC(=O)NCC(NC(=O)[C@@H](NC(C)=O)[C@@H](C)CC)C(=O)N[C@H](C(=O)N[C@@H](C)C(=O)N[C@@H](CCC(N)=O)C(=O)N[C@@H](CCC(=O)O)C(=O)N[C@@H](CC(C)C)C(=O)N[C@@H](CCCNC(=N)N)C(=O)N[C@@]1(C)CCC/C=C/CCC[C@@](C)(C(=O)N[C@@H](Cc2ccccc2)C(N)=O)NC(=O)[C@H](CC(=O)O)NC(=O)CNC(=O)[C@H]([C@@H](C)CC)NC1=O)[C@@H](C)CC (some centres undefined) (Ac-I[ξDap](Acryloyl)IAQELR[S5]IGD[S5]F-NH2; staple (E) 9-13),–
Active,108,20.4,54,46.7,0.00231,inactive,inactive,inactive,C=CC(=O)NCC1NC(=O)[C@@H](NC(C)=O)CCCCNC(=O)C[C@@H](C(=O)N[C@@H](CCC(=O)O)C(=O)N[C@@H](CC(C)C)C(=O)N[C@@H](CCCNC(=N)N)C(=O)N[C@@]2(C)CCC/C=C/CCC[C@@](C)(C(=O)N[C@@H](Cc3ccccc3)C(N)=O)NC(=O)[C@H](CC(=O)O)NC(=O)CNC(=O)[C@H]([C@@H](C)CC)NC2=O)NC(=O)[C@H](C)NC(=O)[C@H]([C@@H](C)CC)NC1=O (some centres undefined) (Ac-K[ξDap](Acryloyl)IADELR[S5]IGD[S5]F-NH2; lactam 1-5; staple (E) 9-13),–
